# Assays:
# Rattus norvegicus [1] = test: Antiinflammatory activity in po dosed Wistar rat assessed as inhibition of carrageenan-induced hind paw edema volume administered 60 mins before carrageenan challenge; format: functional
# Rattus norvegicus [2] = test: Gastrointestinal toxicity in Wistar rat assessed as ulcer index at 100 mg/kg, po after 6 hrs; format: organism-based; parameters: dose 100 mg/kg, route oral; conditions: in vivo
# Summary of the method: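 Female Wistar rats, 175±25 g, fasted 24 h, dosed orally once; sacrificed 6 h later by cervical dislocation. Stomach opened along greater curvature, saline-washed, mucosa inspected with a hand lens. Lesions graded I (edema/hyperemia/petechiae), II (hemorrhagic lesions with small erosions), III (deep ulcers); UI = nI + 2nII + 3nIII. Mean ± SEM, n = 6.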
# Rattus norvegicus [3] = test: Antipyretic activity in Wistar rat assessed as change in LPS-induced rectal temperature at 100 mg/kg, po administered 30 mins before LPS challenge after 3 hrs; format: functional
# Summary of the method: (§1)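 Adult female Wistar rats, 170±20 g, fasted 24 h, dosed orally at 09:00; 30 min later E. coli 0111:B4 phenol-extracted LPS in apyrogenic saline given i.p. Rectal temperature by telethermometer probe just before and 1–7 h hourly after LPS; temperature index calculated from these readings. n = 6.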
# Mus musculus = test: Analgesic activity in Swiss albino mouse assessed as inhibition of acetic acid-induced writhing at 100 mg/kg, po administered 60 mins before acetic acid challenge after 5 to 15 mins relative to control; format: functional
# Summary of the method: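 Female Swiss albino mice, 20±5 g, fasted overnight with free water access, dosed orally; 1 h later injected i.p. with 1% v/v acetic acid at 0.1 ml/10 g. Writhes (full hind-limb extension) counted for 15 min, starting 5 min after injection; only animals giving 20 or more writhes used. % inhibition = 100(1−Wt/Wc) vs control group mean; six animals per group.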
# Rattus norvegicus [4] = test: Antiarthritic activity in Freund's complete adjuvant challenged Albino rat model assessed as change in body weight at 100 mg/kg, po administered for 14 days daily once starting a day before adjuvant challenge; format: functional; conditions: 336 h, read-out: INH
# Rattus norvegicus [5] = test: Antiarthritic activity in Albino rat assessed as inhibition of Freund's complete adjuvant-induced paw volume at 100 mg/kg, po administered for 14 days daily once starting a day before adjuvant challenge measured on day 3; format: functional
# Summary of the method: (§2)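 Female albino rats, 160±10 g, six per group, dosed orally once daily for 14 days starting the day before 0.1 ml Freund's complete adjuvant into the right hind paw subplantar surface. Both hind paw volumes, measured up to a mark at the lateral malleolus, taken before and daily after adjuvant.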
# Rattus norvegicus [6] = test: Antiinflammatory activity in […] 50 mg/kg, ip pretreated Wistar rat assessed as inhibition of carrageenan-induced hind paw edema volume at 100 mg/kg, po administered 60 mins before carrageenan challenge measured after 6 hrs; format: functional
# Summary of the method: (§3)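 Rats pretreated with SKF-525A 50 mg/kg i.p.; 1 h later oral dose at 100 mg/kg. 1 h after dosing, 0.1 ml of 1% carrageenan given subplantar into the right hind paw.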
# Rattus norvegicus [7] = test: Antipyretic activity in Wistar rat assessed as change in LPS-induced rectal temperature at 100 mg/kg, po administered 30 mins before LPS challenge after 6 hrs; format: functional; summary of the method: as §1
# Rattus norvegicus [8] = test: Antiinflammatory activity in […] 50 mg/kg, ip pretreated Wistar rat assessed as inhibition of carrageenan-induced hind paw edema volume at 100 mg/kg, po administered 60 mins before carrageenan challenge measured after 3 hrs; format: functional; summary of the method: as §3
# Rattus norvegicus [9] = test: Antipyretic activity in Wistar rat assessed as change in LPS-induced rectal temperature at 100 mg/kg, po administered 30 mins before LPS challenge after 2 hrs; format: functional; summary of the method: as §1
# Rattus norvegicus [10] = test: Gastrointestinal toxicity in Wistar rat assessed as ulcer index at 100 mg/kg, po after 14 days; format: organism-based; parameters: dose 100 mg/kg, route oral; conditions: in vivo, 336 h
# Summary of the method: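 Gastric mucosa examined for ulceration at post-mortem of female albino rats sacrificed at the end of the 14-day once-daily oral dosing in the Freund's adjuvant arthritis study; ulcer index scored per animal. Mean ± SEM, n = 6.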
# Rattus norvegicus [11] = test: Antiinflammatory activity in Wistar rat assessed as inhibition of carrageenan-induced hind paw edema volume at 100 mg/kg, po administered 60 mins before carrageenan challenge after 1 hr relative to control; format: functional
# Rattus norvegicus [12] = test: Antiinflammatory activity in […] 50 mg/kg, ip pretreated Wistar rat assessed as inhibition carrageenan-induced hind paw edema volume at 100 mg/kg, po administered 60 mins before carrageenan challenge measured after 2 hrs; format: functional; summary of the method: as §3
# Rattus norvegicus [13] = test: Antiinflammatory activity in […] 50 mg/kg, ip pretreated Wistar rat assessed as inhibition carrageenan-induced hind paw edema volume at 100 mg/kg, po administered 60 mins before carrageenan challenge measured after 1 hr; format: functional; summary of the method: as §3
# Rattus norvegicus [14] = test: Antiinflammatory activity in Wistar rat assessed as inhibition of carrageenan-induced hind paw edema volume at 100 mg/kg, po administered 60 mins before carrageenan challenge after 6 hrs relative to control; format: functional
# Rattus norvegicus [15] = test: Antipyretic activity in Wistar rat assessed as change in LPS-induced rectal temperature at 100 mg/kg, po administered 30 mins before LPS challenge after 4 hrs; format: functional; summary of the method: as §1
# Rattus norvegicus [16] = test: Toxicity in Wistar rat assessed as mortality at up to 1000 mg/kg, po after 24 hrs; format: organism-based; parameters: dose 1000 mg/kg, route oral; conditions: in vivo
# Rattus norvegicus [17] = test: Antiinflammatory activity in Wistar rat assessed as inhibition of carrageenan-induced hind paw edema volume at 100 mg/kg, po administered 60 mins before carrageenan challenge after 4 hrs relative to control; format: functional
# Rattus norvegicus [18] = test: Antiinflammatory activity in Wistar rat assessed as inhibition of carrageenan-induced hind paw edema volume at 100 mg/kg, po administered 60 mins before carrageenan challenge after 2 hrs relative to control; format: functional
# Rattus norvegicus [19] = test: Antiarthritic activity in Albino rat assessed as inhibition of Freund's complete adjuvant-induced paw volume at 100 mg/kg, po administered for 14 days daily once starting a day before adjuvant challenge measured on day 13; format: functional; summary of the method: as §2
# Rattus norvegicus [20] = test: Antipyretic activity in Wistar rat assessed as change in LPS-induced rectal temperature at 100 mg/kg, po administered 30 mins before LPS challenge after 1 hr; format: functional; summary of the method: as §1
# Rattus norvegicus [21] = test: Antiinflammatory activity in Wistar rat assessed as inhibition of carrageenan-induced hind paw edema volume at 100 mg/kg, po administered 60 mins before carrageenan challenge after 3 hrs relative to control; format: functional
# Rattus norvegicus [22] = test: Antipyretic activity in Wistar rat assessed as change in LPS-induced rectal temperature at 100 mg/kg, po administered 30 mins before LPS challenge after 7 hrs; format: functional; summary of the method: as §1
# Rattus norvegicus [23] = test: Antipyretic activity in Wistar rat assessed as change in LPS-induced rectal temperature at 100 mg/kg, po administered 30 mins before LPS challenge after 5 hrs; format: functional; summary of the method: as §1
# Rattus norvegicus [24] = test: Antiarthritic activity in Albino rat assessed as inhibition of Freund's complete adjuvant-induced paw volume at 100 mg/kg, po administered for 14 days daily once starting a day before adjuvant challenge measured on day 8; format: functional; summary of the method: as §2
# Rattus norvegicus [25] = test: Antiinflammatory activity in […] 50 mg/kg, ip pretreated Wistar rat assessed as inhibition of carrageenan-induced hind paw edema volume at 100 mg/kg, po administered 60 mins before carrageenan challenge measured after 24 hrs; format: functional; summary of the method: as §3
# Rattus norvegicus [26] = test: Antiinflammatory activity in […] 50 mg/kg, ip pretreated Wistar rat assessed as inhibition of carrageenan-induced hind paw edema volume at 100 mg/kg, po administered 60 mins before carrageenan challenge measured after 4 hrs; format: functional; summary of the method: as §3
# Rattus norvegicus [27] = test: Antiinflammatory activity in Wistar rat assessed as inhibition of carrageenan-induced hind paw edema volume at 100 mg/kg, po administered 60 mins before carrageenan challenge after 24 hrs relative to control; format: functional
smiles,measurement,setting,value
CCCCCCNC(=O)CC1CCc2cc(OC)c(OC)cc21 (stereo not drawn),ED30,Rattus norvegicus [1],24 mg/kg
same,UI,Rattus norvegicus [2],0
same,Activity,Rattus norvegicus [3],-0.23 °C
same,inhibition in vivo at 100 mg/kg,Mus musculus,82.2%
same,inhibition in vivo at 100 mg/kg,Rattus norvegicus [4],7.64 g
same,inhibition in vivo at 100 mg/kg,Rattus norvegicus [5],31.2%
same,inhibition (INH),Rattus norvegicus [6],40.42%
same,Activity,Rattus norvegicus [7],0.53 °C
same,inhibition (INH),Rattus norvegicus [8],43.08%
same,Activity,Rattus norvegicus [9],-0.94 °C
same,UI,Rattus norvegicus [10],0
same,inhibition in vivo at 100 mg/kg,Rattus norvegicus [11],46.9%
same,inhibition (INH),Rattus norvegicus [12],36.58%
same,inhibition (INH),Rattus norvegicus [13],52.38%
same,inhibition in vivo at 100 mg/kg,Rattus norvegicus [14],39.8%
same,Activity,Rattus norvegicus [15],0.11 °C
same,Activity,Rattus norvegicus [16],Non-toxic
same,inhibition in vivo at 100 mg/kg,Rattus norvegicus [17],39.1%
same,inhibition in vivo at 100 mg/kg,Rattus norvegicus [18],31%
same,inhibition in vivo at 100 mg/kg,Rattus norvegicus [19],39.4%
same,Activity,Rattus norvegicus [20],-0.56 °C
same,inhibition in vivo at 100 mg/kg,Rattus norvegicus [21],40.6%
same,Activity,Rattus norvegicus [22],0.54 °C
same,Activity,Rattus norvegicus [23],0.38 °C
same,inhibition in vivo at 100 mg/kg,Rattus norvegicus [24],28.8%
same,inhibition (INH),Rattus norvegicus [25],45.45%
same,inhibition (INH),Rattus norvegicus [26],38.6%
same,inhibition in vivo at 100 mg/kg,Rattus norvegicus [27],43.3%

# From ChEMBL document CHEMBL1151773, “Synthesis and biological evaluation of amide derivatives of (5,6-dimethoxy-2,3-dihydro-1H-inden-1-yl)acetic acid as anti-inflammatory agents with reduced gastrointestinal ulcerogenecity” (Eur J Med Chem, 2008)
